Experimental data: ChEMBL document CHEMBL1125205, “Phosphorus-containing inhibitors of HMG-CoA reductase. 2. Synthesis and biological activities of a series of substituted pyridines containing a hydroxyphosphinyl moiety” (J Med Chem, 1991)

Columns and labels:
[1] = system: Rattus norvegicus; test: The compound was tested in vivo for inhibition of Cholesterol Biosynthesis from [14C]- acetate in rat after peroral administration.; assay type: functional; settings: po
[2] = It is the ratio of I50 fibroblasts to that of I50 hepatocytes.; assay type: functional, Hepatocyte
Outline: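 Selectivity is the ratio of I50 in human skin fibroblasts to I50 in freshly isolated rat hepatocytes. Each I50 came from [14C]acetate incorporation into cholesterol, measured as percent inhibition versus controls from composite dose-response data.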

[3] = species on record: Rattus norvegicus; test: The compound was tested for inhibition of Cholesterol synthesis from [14C]- Acetate in hepatocytes of rats.; assay type: functional; settings: Hepatocyte, read-out: I 50
Outline: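 Rat hepatocytes were freshly isolated by collagenase perfusion, 70-90% viable. Cells were suspended at 5 × 10^6 per 2.0 mL in Tris pH 7.4 incubation medium with cofactors; DMSO was ≤1.0% final. Incubation was with [14C]acetate (2 µCi/mL) for 2.0 h at 37 °C. Lipids were extracted by Bligh-Dyer and the percent of label in the cholesterol peak was compared with controls. I50 from composite curves of two or more studies.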

[4] = biological target: T1, 3-hydroxy-3-methylglutaryl-coenzyme A reductase (Rattus norvegicus, UniProt P51639); test: In vitro for inhibition of rat HMG-CoA reductase.; settings: read-out: I50
T1 sequence (P51639 whole entry): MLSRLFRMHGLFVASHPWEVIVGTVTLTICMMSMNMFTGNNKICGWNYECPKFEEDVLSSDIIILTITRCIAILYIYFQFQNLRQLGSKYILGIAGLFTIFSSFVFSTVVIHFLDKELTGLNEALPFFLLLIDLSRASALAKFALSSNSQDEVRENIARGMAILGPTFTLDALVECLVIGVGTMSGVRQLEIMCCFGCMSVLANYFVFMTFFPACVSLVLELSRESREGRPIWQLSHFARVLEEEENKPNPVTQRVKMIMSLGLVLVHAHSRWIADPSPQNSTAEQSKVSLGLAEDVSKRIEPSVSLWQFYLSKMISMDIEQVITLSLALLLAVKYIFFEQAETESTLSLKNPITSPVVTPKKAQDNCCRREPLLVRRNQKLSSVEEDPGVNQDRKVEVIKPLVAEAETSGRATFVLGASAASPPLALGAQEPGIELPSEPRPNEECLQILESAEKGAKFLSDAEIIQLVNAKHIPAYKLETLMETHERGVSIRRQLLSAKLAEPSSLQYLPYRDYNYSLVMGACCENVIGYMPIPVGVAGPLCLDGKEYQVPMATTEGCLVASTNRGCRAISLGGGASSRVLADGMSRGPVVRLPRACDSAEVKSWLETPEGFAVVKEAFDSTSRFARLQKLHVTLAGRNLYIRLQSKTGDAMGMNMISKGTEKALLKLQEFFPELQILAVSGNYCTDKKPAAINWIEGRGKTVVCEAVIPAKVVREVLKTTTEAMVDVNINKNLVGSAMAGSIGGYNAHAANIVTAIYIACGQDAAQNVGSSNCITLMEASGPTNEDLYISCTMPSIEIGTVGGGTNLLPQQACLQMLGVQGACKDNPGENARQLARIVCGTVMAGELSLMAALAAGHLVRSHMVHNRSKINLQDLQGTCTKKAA
Outline: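 Enzyme source: hepatic microsomes from cholestyramine-fed Sprague-Dawley rats. Final assay conditions: 0.04 M potassium phosphate pH 7.2, KCl, sucrose, EDTA, 10 mM DTT, 1% DMSO, 50-200 µg microsomal protein. Microsomes were preincubated with 2.7 mM NADPH for 15 min at 37 °C, then with compound for 15 min. 100 µM 14C-[D,L]-HMG-CoA was then added for 20 min at 37 °C. Read-out: 14C-mevalonate, corrected by 3H-mevalonate recovery. I50 taken from composite dose-response regressions, 2-5 experiments.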

[5] = system: Rattus norvegicus; test: The compound was tested in vivo for inhibition of Cholesterol Biosynthesis from [14C]- acetate in rat after intravenous administration.; assay type: functional
Outline: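 Male Sprague-Dawley rats (200-300 g) were kept on a reverse light cycle. Salt forms were given iv into the tail vein in saline, 5 min before ip sodium [1-14C]acetate (25 µCi/100 g), dosed 2 h before mid-dark. Blood was taken 2 h after mid-dark. Read-out: 14C nonsaponifiable plasma lipid per mL versus controls, 4-5 rats/group. ED50 from log dose regressions, mean of ≥2 experiments.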

[6] = species on record: Homo sapiens; test: The compound was tested for inhibition of Cholesterol synthesis from [14C]- Acetate in human skin fibroblasts; assay type: functional; settings: read-out: I 50
Outline: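 Human skin fibroblasts (passage 7-27) were plated at 5 × 10^5 cells/well and cultured 18 h. Sterol synthesis was induced by 24 h in serum-free MEM with 1.0% fatty acid-free BSA. Cells were preincubated with compound for 30 min (DMSO ≤1.0%), then given sodium [1-14C]acetate at 2.0 µCi/mL for 4 h. Label in the extracted cholesterol peak was compared with controls. I50 from composite curves of ≥2 experiments.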

Row | Compound | ED50 [1] [mg/kg] | Selectivity [2] | IC50 [3] [nM] | IC50 [4] [nM] | ED50 [5] [mg/kg] | IC50 [6] [nM]
1 | CCc1c(-c2ccccc2)nc(C(C)C)c(/C=C/P(=O)([O-])C[C@H](O)CC(=O)[O-])c1-c1ccc(F)cc1.[Na+].[Na+] | > 10 | 19.5 | 241 | 0.55 | 0.2 | 4700
2 | CC(C)c1nc(-c2ccccc2)cc(-c2ccc(F)cc2)c1C#CP(=O)([O-])C[C@H](O)CC(=O)[O-].[Li+].[Li+] | 3.9 | 47 | 197 | 62 | 0.47 | 9300
3 | CC(C)c1nc(-c2ccccc2)cc(-c2ccc(F)cc2)c1/C=C/P(=O)([O-])C[C@H](O)CC(=O)[O-].[Li+].[Li+] | 21.4 | 26 | 77 | 1.9 | 0.22 | 2000
4 | Cc1c(-c2ccccc2)nc(C(C)C)c(/C=C/P(=O)([O-])C[C@H](O)CC(=O)[O-])c1-c1ccc(F)cc1.[Na+].[Na+] | 0.46 | 7.7 | 260 | 1.2 | 0.1 | 2000
5 | CC(C)c1nc(C(C)(C)C)cc(-c2ccc(F)cc2)c1C#CP(=O)([O-])C[C@H](O)CC(=O)[O-].[Na+].[Na+] | 3.5 | 4.3 | 556 | 6.1 | 0.7 | 2400
6 | Cc1c(-c2ccccc2)nc(C(C)C)c(C#CP(=O)([O-])C[C@H](O)CC(=O)[O-])c1-c1ccc(F)cc1.[Li+].[Li+] | 3.1 | 140 | 81 | 4.5 | 0.13 | 11300
